Reference: ChEMBL document CHEMBL1140852, “Synthesis, biological evaluation and quantitative structure-activities relationship of flavonoids as vasorelaxant agents” (Bioorg Med Chem, 2009)

What follows are molecules tested on Aorta (assay: Vasorelaxant activity in Sprague-Dawley rat aorta assessed as inhibition of phenylephrine-induced contraction after 15 to 20 mins relative to phenylephrine). Details: not given.
Assay type: functional
Procedure, shortened: (§1)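 Aortic rings from male Sprague-Dawley rats (4–6 months, ~250 g), equilibrated at least 1 h, then precontracted isometrically with PE (1 µM). Once contraction stabilized (~20 min), compounds were added cumulatively at 15–20 min intervals, up to 300 µM. Vehicle-treated control tissues were run in parallel. Relaxation is expressed as % of PE contraction (Emax), n = 4. EC50 was taken as 50% of maximum relaxation, from nonlinear regression of concentration-response curves.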
Work on `O=c1cc(-c2cccc(Br)c2)oc2cc(O)cc(O)c12` yielded an Emax of 84.3%. `O=C(/C=C/c1cccc(Br)c1)c1c(O)cc(O)cc1O` gave an Emax of 99.8%. Molecule `C=CCc1c(O)cc(O)c(C(=O)/C=C/c2ccc(O)cc2)c1O` has an Emax of 108%. With `C=CCc1c(O)ccc(C(=O)/C=C/c2ccc(O)cc2)c1O` the Emax was 73.4%. In the case of `C=CCc1cc(O)cc(C(=O)/C=C/c2ccc(O)cc2)c1O`, the Emax is reported as 59.8%. `O=C1/C(=C/c2cccc(Br)c2)Oc2cc(O)cc(O)c21` showed an Emax of 59.2%. `O=c1cc(-c2ccc3c(c2)OCO3)oc2cc(O)ccc12` was tested, and the Emax was 82.1%. Molecule `C=CCc1cc(O)cc2c(=O)cc(-c3ccc(O)cc3)oc12` has an Emax of 67.3%. For `C=CCc1c(O)ccc(C(=O)/C=C/c2ccc3c(c2)OCO3)c1O`, the Emax was 71.8%. Work on `O=C(/C=C/c1ccc2c(c1)OCO2)c1c(O)cc(O)cc1O` yielded an Emax of 104%. `O=C1/C(=C/c2ccc3c(c2)OCO3)Oc2cc(O)cc(O)c21` showed an Emax of 58.4%. `C=CCc1c(O)ccc2c1OC(c1ccc(O)c(OC)c1)CC2=O` (racemic) was tested, and the Emax was 85%. For `C=CCc1c(O)cc(O)c2c1OC(c1cccc(Cl)c1)CC2=O` (racemic), the Emax was 76.7%. `C=CCc1c(O)cc(O)c2c1OC(c1ccc(Cl)cc1)CC2=O` (racemic) showed an Emax of 77.6%. Work on `C=CCc1c(O)cc(O)c2c1OC(c1ccc(OC)cc1)CC2=O` (racemic) yielded an Emax of 81%. Molecule `C=CCc1c(O)cc(O)c2c1OC(c1cccc(O)c1)CC2=O` (racemic) has an Emax of 97.8%. Molecule `C=CCc1c(O)ccc2c1OC(c1ccc3c(c1)OCO3)CC2=O` (racemic) has an Emax of 96.6%. `C=CCc1c(O)ccc2c1OC(c1ccc(O)cc1)CC2=O` (racemic) showed an Emax of 87.2%. `O=C1CC(c2cccc(Br)c2)Oc2cc(O)cc(O)c21` (racemic) gave an Emax of 93.5%. With `O=C1CC(c2cccc(Br)c2)Oc2ccc(O)cc21` (racemic) the Emax was 91.8%. In the case of `C=CCc1c(O)cc(O)c2c1OC(c1cccc(Br)c1)CC2=O` (racemic), the Emax is reported as 78.8%. With `C=CCc1cc(O)cc2c1OC(c1ccc(O)cc1)CC2=O` (racemic) the Emax was 95.3%. In the case of `C=CCc1cc(O)cc2c1OC(c1cccc(O)c1)CC2=O` (racemic), the Emax is reported as 90.2%. `C=CCc1cc(O)cc2c1OC(c1ccc(Cl)cc1)CC2=O` (racemic) was tested, and the Emax was 95.1%. `O=C1CC(c2ccc3c(c2)OCO3)Oc2cc(O)cc(O)c21` (racemic) showed an Emax of 97.2%. For `C=CCc1c(O)cc(O)c2c1OC(c1ccc(O)cc1)CC2=O` (racemic), the Emax was 98.6%. In the case of `C=CCc1c(O)ccc2c1OC(c1ccc(Cl)cc1)CC2=O` (racemic), the Emax is reported as 70.8%. With `O=c1c(O)c(-c2ccc(O)c(O)c2)oc2cc(O)cc(O)c12` [QUERCETIN] the Emax was 91.3%.

Each molecule was assayed on Aorta (assay: Vasorelaxant activity in Sprague-Dawley rat aorta assessed as inhibition of phenylephrine-induced contraction after 15 to 20 mins). Details: not given.
Assay type: functional, tissue-based
Procedure, shortened: as §1
With `O=c1cc(-c2cccc(Br)c2)oc2cc(O)cc(O)c12` the EC50 was 36.8 µM. `C=CCc1c(O)cc(O)c(C(=O)/C=C/c2ccc(O)cc2)c1O` was tested, and the EC50 was 24 µM. In the case of `C=CCc1c(O)ccc(C(=O)/C=C/c2ccc(O)cc2)c1O`, the EC50 is reported as 89.1 µM. For `O=c1cc(-c2ccc3c(c2)OCO3)oc2cc(O)ccc12`, the EC50 was 81.7 µM. In the case of `C=CCc1cc(O)cc2c(=O)cc(-c3ccc(O)cc3)oc12`, the EC50 is reported as 51.3 µM. `O=C(/C=C/c1ccc2c(c1)OCO2)c1c(O)cc(O)cc1O` gave an EC50 of 22.5 µM. Molecule `O=C1/C(=C/c2ccc3c(c2)OCO3)Oc2cc(O)cc(O)c21` has an EC50 of 220 µM. `C=CCc1c(O)cc(O)c2c1OC(c1cccc(O)c1)CC2=O` (racemic) showed an EC50 of 37 µM. `C=CCc1c(O)ccc2c1OC(c1ccc3c(c1)OCO3)CC2=O` (racemic) was tested, and the EC50 was 9.4 µM. `C=CCc1c(O)ccc2c1OC(c1ccc(O)cc1)CC2=O` (racemic) showed an EC50 of 26.9 µM. `O=C1CC(c2cccc(Br)c2)Oc2cc(O)cc(O)c21` (racemic) was tested, and the EC50 was 42.4 µM. `O=C1CC(c2cccc(Br)c2)Oc2ccc(O)cc21` (racemic) gave an EC50 of 38.5 µM. Molecule `C=CCc1cc(O)cc2c1OC(c1ccc(O)cc1)CC2=O` (racemic) has an EC50 of 34.5 µM. `C=CCc1cc(O)cc2c1OC(c1cccc(O)c1)CC2=O` (racemic) showed an EC50 of 10.2 µM. In the case of `C=CCc1cc(O)cc2c1OC(c1ccc(Cl)cc1)CC2=O` (racemic), the EC50 is reported as 4.6 µM. With `O=C1CC(c2ccc3c(c2)OCO3)Oc2cc(O)cc(O)c21` (racemic) the EC50 was 20.1 µM. In the case of `C=CCc1c(O)cc(O)c2c1OC(c1ccc(O)cc1)CC2=O` (racemic), the EC50 is reported as 32.1 µM. `C=CCc1c(O)ccc2c1OC(c1ccc(Cl)cc1)CC2=O` (racemic) was tested, and the EC50 was 142 µM.

Same assay, conditions: read-out: pEC50 (converted)
With `O=c1cc(-c2cccc(Br)c2)oc2cc(O)cc(O)c12` the EC50 was 36.3 µM. Molecule `O=C(/C=C/c1cccc(Br)c1)c1c(O)cc(O)cc1O` has an EC50 of 21.4 µM. In the case of `C=CCc1c(O)cc(O)c(C(=O)/C=C/c2ccc(O)cc2)c1O`, the EC50 is reported as 24 µM. Molecule `C=CCc1c(O)ccc(C(=O)/C=C/c2ccc(O)cc2)c1O` has an EC50 of 89.1 µM. `O=c1cc(-c2ccc3c(c2)OCO3)oc2cc(O)ccc12` showed an EC50 of 81.3 µM. With `C=CCc1cc(O)cc2c(=O)cc(-c3ccc(O)cc3)oc12` the EC50 was 51.3 µM. With `O=C(/C=C/c1ccc2c(c1)OCO2)c1c(O)cc(O)cc1O` the EC50 was 22.4 µM. In the case of `O=C1/C(=C/c2ccc3c(c2)OCO3)Oc2cc(O)cc(O)c21`, the EC50 is reported as 224 µM. `C=CCc1c(O)cc(O)c2c1OC(c1cccc(O)c1)CC2=O` (racemic) gave an EC50 of 36.3 µM. Molecule `C=CCc1c(O)ccc2c1OC(c1ccc3c(c1)OCO3)CC2=O` (racemic) has an EC50 of 9.33 µM. With `C=CCc1c(O)ccc2c1OC(c1ccc(O)cc1)CC2=O` (racemic) the EC50 was 26.9 µM. `O=C1CC(c2cccc(Br)c2)Oc2cc(O)cc(O)c21` (racemic) was tested, and the EC50 was 43.7 µM. `O=C1CC(c2cccc(Br)c2)Oc2ccc(O)cc21` (racemic) gave an EC50 of 38 µM. In the case of `C=CCc1cc(O)cc2c1OC(c1ccc(O)cc1)CC2=O` (racemic), the EC50 is reported as 33.9 µM. `C=CCc1cc(O)cc2c1OC(c1cccc(O)c1)CC2=O` (racemic) showed an EC50 of 10.2 µM. In the case of `C=CCc1cc(O)cc2c1OC(c1ccc(Cl)cc1)CC2=O` (racemic), the EC50 is reported as 4.68 µM. Molecule `O=C1CC(c2ccc3c(c2)OCO3)Oc2cc(O)cc(O)c21` (racemic) has an EC50 of 20 µM. With `C=CCc1c(O)cc(O)c2c1OC(c1ccc(O)cc1)CC2=O` (racemic) the EC50 was 32.4 µM. Molecule `C=CCc1c(O)ccc2c1OC(c1ccc(Cl)cc1)CC2=O` (racemic) has an EC50 of 145 µM. `O=c1c(O)c(-c2ccc(O)c(O)c2)oc2cc(O)cc(O)c12` [QUERCETIN] was tested, and the EC50 was 245 µM.
